Reference: ChEMBL document CHEMBL4266038, “Total Synthesis of Xanthoangelol B and Its Various Fragments: Toward Inhibition of Virulence Factor Production of Staphylococcus aureus” (J Med Chem, 2018)
The source made the active and inactive calls. No cut-off for these calls is given here.

Experiments:
[1] = tested on: Staphylococcus aureus subsp. aureus USA300; assay: Inhibition of Staphylococcus aureus USA300 GFP-fused SaeRS at 20 uM after 8 hrs by fluorescence-based assay
Procedure, shortened: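 Reporter strain S. aureus carrying a P_hlam-gfp fusion (kept on chloramphenicol 5 µg/ml) was grown in TSB to OD600 = 1 and diluted to 5x10^5 cells/ml with compound; DMSO served as blank. Cultures were shaken at 37 °C for 8 h, then GFP (ex 485/em 515 nm) and OD600 were read.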

[2] = tested on: Staphylococcus aureus subsp. aureus USA300; assay: Inhibition of Staphylococcus aureus USA300 SaeRS assessed as reduction in alpha-hemolysin gene expression at 10 uM after 6 hrs by qRT-PCR analysis
Staphylococcus aureus [3] = assay: Antivirulence activity in Staphylococcus aureus USA300-infected Galleria mellonella larvae model assessed as larvae survival at 4.3 mg/kg injected at 2 hrs post infection at every 12 hr interval for 72 hrs (reference value: 20%); format: functional
Procedure, shortened: (§1)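 G. mellonella larvae, 10 per group, were each injected with 20 µl of USA300 inoculum (5x10^6 cfu) into the lower left proleg and held at 37 °C in the dark without food. Treatment was given after infection and repeated every 12 h over 72 h, at doses up to 4.085 or 4.262 mg/kg body weight. Survival was scored daily along with activity, silk production and melanization.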

[4] = tested on: Staphylococcus aureus subsp. aureus USA300; assay: Inhibition of Staphylococcus aureus USA300 SaeRS assessed as reduction in staphylokinase gene expression at 10 uM after 6 hrs by qRT-PCR analysis
Procedure, shortened: (§2)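 S. aureus cultures were treated with compound for 6 h. Total RNA was stabilised and purified with enzymatic disruption, then reverse-transcribed with random hexamers. qRT-PCR used an intercalating dye, with transcripts normalised to 16S rRNA, in triplicate.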

Staphylococcus aureus [5] = assay: Antibacterial activity against Staphylococcus aureus USA300 assessed as log reduction in bacterial burden after 72 hrs; format: functional, organism-based
Procedure, shortened: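 Galleria mellonella larvae (10 per group) injected in the lower left proleg with 5x10^6 cfu USA300 in 20 µl, held at 37 °C in the dark; treatment began 2 h post infection and was re-injected every 12 h for 72 h. Haemolymph was plated on blood agar to count S. aureus burden at 72 h.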

[6] = target: T1, Histidine protein kinase SaeS (Staphylococcus aureus (strain NCTC 8325)) (UniProt Q2G2U1); assay: Binding affinity to Staphylococcus aureus SaeS assessed as T2-rerelaxation time of compound peak at 1 mM by 1D CPMG method
T1 sequence (whole entry): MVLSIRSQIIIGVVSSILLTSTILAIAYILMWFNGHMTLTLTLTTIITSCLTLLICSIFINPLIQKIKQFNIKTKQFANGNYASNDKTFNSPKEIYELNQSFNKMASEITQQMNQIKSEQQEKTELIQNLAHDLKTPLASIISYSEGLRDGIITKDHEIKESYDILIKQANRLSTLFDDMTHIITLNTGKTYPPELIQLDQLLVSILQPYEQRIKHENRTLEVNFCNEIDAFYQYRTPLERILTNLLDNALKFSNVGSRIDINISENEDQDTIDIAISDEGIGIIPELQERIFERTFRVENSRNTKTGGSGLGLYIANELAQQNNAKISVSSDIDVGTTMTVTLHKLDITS
Procedure, shortened: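 Transverse-relaxation-filtered 1D NMR using a CPMG pulse train. Ligand fixed at 1.0 mM, from a stock in deuterated DMSO; minimal SaeS kinase domain at 0.1 mM, dialysed into NMR buffer.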

[7] = tested on: Staphylococcus aureus subsp. aureus USA300; assay: Inhibition of Staphylococcus aureus USA300 SaeRS assessed as reduction in gamma-hemolysin gene expression at 10 uM after 6 hrs by qRT-PCR analysis
HeLa [8] = assay: Cytotoxicity against human HeLa cells assessed as reduction in cell viability at >IC50 concentration after 72 hrs by fluorescein diacetate/propidium iodide double staining based confocal microscopy
Staphylococcus aureus [9] = assay: Antivirulence activity in Staphylococcus aureus USA300-infected Galleria mellonella larvae model injected at every 12 h interval for 72 hrs; format: functional, organism-based; procedure, shortened: as §1
[10] = target: T1, Histidine protein kinase SaeS (Staphylococcus aureus (strain NCTC 8325)); assay: Binding affinity to Staphylococcus aureus MBP-fused SaeS by STD-NMR spectrophotometry
Procedure, shortened: (§3)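 Saturation transfer difference 1D NMR with ligand fixed at 1.0 mM, prepared from a stock in deuterated DMSO. Protein was either 30 µM minimal SaeS kinase domain fused to maltose binding protein (MBP-SaeS) or 0.1 mM minimal kinase domain, dialysed into NMR buffer beforehand.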

[11] = tested on: Staphylococcus aureus subsp. aureus USA300; assay: Inhibition of Staphylococcus aureus USA300 SaeRS assessed as reduction in aureolysin gene expression at 10 uM after 6 hrs by qRT-PCR analysis
[12] = target: T1, Histidine protein kinase SaeS (Staphylococcus aureus (strain NCTC 8325)); assay: Binding affinity to Staphylococcus aureus SaeS kinase domain at 1 mM by 1D-NMR analysis; procedure, shortened: as §3
Staphylococcus aureus [13] = assay: Growth inhibition of Staphylococcus aureus USA300 up to 64 uM after 8 to 20 hrs; format: organism-based
Procedure, shortened: (§4)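 USA300 was grown in TSB at 37 °C with shaking at 250 rpm. Growth was followed in the presence of compound for 8 h and for 20 h, in triplicate.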

[14] = target: T1, Histidine protein kinase SaeS (Staphylococcus aureus (strain NCTC 8325)); assay: Inhibition of phosphotransfer reaction from recombinant Staphylococcus aureus phosphorylated His6-tagged SaeS kinase domain to Staphylococcus aureus SaeR expressed in Escherichia coli BL21(DE3) at 0.2 to 1 mM after 60 mins by coomassie-brilliant blue staining based SDS PAGE/autoradiographic analysis
Staphylococcus aureus [15] = assay: Reduction in Staphylococcus aureus USA300 sarA gene expression at 10 uM after 6 hrs by qRT-PCR analysis; format: functional; procedure, shortened: as §2
HeLa [16] = assay: Cytotoxicity against human HeLa cells assessed as reduction in cell viability at 8 uM after 72 hrs by fluorescein diacetate/propidium iodide double staining based confocal microscopy
Staphylococcus aureus [17] = assay: Antivirulence activity in Staphylococcus aureus USA300-infected Galleria mellonella larvae model assessed as larvae survival at 4.1 mg/kg injected at 2 hrs post infection at every 12 hr interval for 72 hrs (reference value: 20%); format: functional; procedure, shortened: as §1
[18] = tested on: Staphylococcus aureus subsp. aureus USA300; assay: Inhibition of Staphylococcus aureus USA300 SaeRS assessed as reduction in aureolysin gene expression at 8 uM after 6 hrs by qRT-PCR analysis
[19] = tested on: Staphylococcus aureus subsp. aureus USA300; assay: Inhibition of Staphylococcus aureus USA300 SaeRS assessed as reduction in alpha-hemolysin gene expression at 8 uM after 6 hrs by qRT-PCR analysis
[20] = tested on: Staphylococcus aureus subsp. aureus USA300; assay: Inhibition of Staphylococcus aureus USA300 SaeRS assessed as reduction in gamma-hemolysin gene expression at 8 uM after 6 hrs by qRT-PCR analysis
Staphylococcus aureus [21] = assay: Growth inhibition of Staphylococcus aureus USA300 at 16 uM after 20 hrs; format: organism-based; procedure, shortened: as §4
[22] = tested on: Staphylococcus aureus subsp. aureus USA300; assay: Inhibition of Staphylococcus aureus USA300 SaeRS assessed as reduction in staphylokinase gene expression at 8 uM after 6 hrs by qRT-PCR analysis; procedure, shortened: as §2
[23] = target: T1, Histidine protein kinase SaeS (Staphylococcus aureus (strain NCTC 8325)); assay: Inhibition of phosphotransfer reaction from recombinant Staphylococcus aureus phosphorylated His6-tagged SaeS kinase domain to Staphylococcus aureus SaeR expressed in Escherichia coli BL21(DE3) at 0.2 mM after 60 mins by coomassie-brilliant blue staining based SDS PAGE/autoradiographic analysis
Staphylococcus aureus [24] = assay: Reduction in Staphylococcus aureus USA300 sarA gene expression at 8 uM after 6 hrs by qRT-PCR analysis; format: functional; procedure, shortened: as §2
Staphylococcus aureus [25] = assay: Growth inhibition of Staphylococcus aureus USA300 at 64 uM after 20 hrs; format: organism-based; procedure, shortened: as §4

## CC(C)=CCC/C(C)=C/Cc1c(O)ccc(C(=O)/C=C/c2ccc(O)cc2)c1O
[1]
  inhibition: inactive

## C=CCc1c(O)ccc(C(=O)/C=C/c2ccc(O)cc2)c1O
[1]
  inhibition: inactive

## C=CCc1c(O)ccc(C(C)=O)c1O
[1]
  inhibition: inactive

## C=C(C)C(O)CC/C(C)=C/Cc1c(O)ccc(C(=O)CC(O)c2ccc(O)cc2)c1O (centres undefined)
[2]
  inhibition: Active
Staphylococcus aureus [3]
  survival at 4.3 mg/kg: 100%
[4]
  inhibition: Active
Staphylococcus aureus [5]
  Activity: Dose-dependent effect
[6]
  Activity: Active
[7]
  inhibition: Active
HeLa [8]
  Activity: Non-Toxic
Staphylococcus aureus [9]
  Activity: Dose-dependent effect
[10]
  Activity: Active
[11]
  inhibition: Active
[12]
  Activity: Active
Staphylococcus aureus [13]
  growth inhibition (GI): Non-Toxic
[14]
  inhibition: inactive
Staphylococcus aureus [15]
  Activity: inactive
HeLa [16]
  Activity: Non-Toxic

## COc1ccc(C(=O)/C=C/c2ccc(O)cc2)c(O)c1C/C=C(\C)CCC=C(C)C
[1]
  inhibition: inactive

## C=C(C)CCC=C(C)C
[1]
  inhibition: inactive

## C=C(C)C(O)CC/C(C)=C/Cc1c(O)ccc(C(=O)/C=C/c2ccc(O)cc2)c1O (centres undefined) [XANTHOANGELOL B]
Staphylococcus aureus [17]
  survival at 4.1 mg/kg: 100%
Staphylococcus aureus [5]
  Activity: Dose-dependent effect
HeLa [8]
  Activity: Non-Toxic
Staphylococcus aureus [9]
  Activity: Dose-dependent effect
[18]
  inhibition: Active
[19]
  inhibition: Active
[20]
  inhibition: Active
Staphylococcus aureus [21]
  growth inhibition (GI): Toxic
[22]
  inhibition: Active
[23]
  inhibition: inactive
Staphylococcus aureus [24]
  Activity: inactive
HeLa [16]
  Activity: Non-Toxic
Staphylococcus aureus [25]
  growth inhibition (GI): Toxic

## O=C(/C=C/c1ccc(O)cc1)c1ccc(O)cc1O
[1]
  inhibition: inactive
